ChEMBL document CHEMBL5576140, “Computational Design of Pore-Forming Peptides with Potent Antimicrobial and Anticancer Activities” (J Med Chem, 2024)

Key:
[1] = Hemolytic activity against human RBC incubated for 1 hr by microplate reader analysis; assay type: toxicity, cell-based, Erythrocyte; conditions: red blood cells (erythrocytes)
How it was run: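 Human red blood cells exposed to peptides up to 50 μM; hemolysis measured, IC50 derived where reached.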

[2] = Toxicity against reconstructed human skin model assessed as tissue viability at 50 uM incubated for 1 hr followed by compound washout measured after 42 hrs by MTT assay; assay type: tissue-based, Skin of body; conditions: read-out: Activity
How it was run: (§1)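 Reconstructed human epidermis with stratum corneum, per OECD TG 439 skin irritation guideline. Tissues exposed 1 h to peptide at 50 μM, then 42 h post-treatment incubation. Viability read by MTT. Controls were SDS and melittin.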

Staphylococcus aureus [3] = experiment: Antimicrobial activity against Staphylococcus aureus NE1506 harboring single transposon insertion mutation in V8 protease at 30 uM incubated for 18 hrs relative to control; assay type: functional
How it was run: (§2)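 CA-MRSA USA300 LAC derivative JE2 and single transposon insertion mutants derived from JE2, each lacking an extracellular protease gene, were exposed to peptides up to 30 μM. The read-out was percent growth inhibition. Peptides were dissolved in PBS, and tests were run in triplicate.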

[4] = Toxicity against reconstructed human skin model assessed as irritation at 50 uM incubated for 1 hr followed by compound washout measured after 42 hrs by MTT assay; assay type: tissue-based, Skin of body; how it was run: as §1
Staphylococcus aureus [5] = experiment: Antimicrobial activity against Staphylococcus aureus NE163 harboring single transposon insertion mutation in aureolysin at 30 uM incubated for 18 hrs relative to control; assay type: functional; how it was run: as §2
Staphylococcus aureus [6] = experiment: Antimicrobial activity against Staphylococcus aureus NE934 harboring single transposon insertion mutation in staphopain B at 30 uM incubated for 18 hrs relative to control; assay type: functional; how it was run: as §2
Staphylococcus aureus [7] = experiment: Antimicrobial activity against Staphylococcus aureus NE1740 harboring single transposon insertion mutation in staphopain A at 30 uM incubated for 18 hrs relative to control; assay type: functional; how it was run: as §2
[8] = Stability in simulated pore POPC lipid bilayer membrane; assay type: physicochemical
How it was run: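 Coarse-grained MD with the "scaled" Martini force field, peptides in POPC membrane, 51 μs. Counts transmembrane peptides at 51 μs. Water beads within 2 nm vertically of membrane centre and peptide–peptide interaction energy averaged over 48–51 μs. Contacts (salt bridge or stacking) scored below 0.8 nm and called stable if present ≥50% of the time.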

Escherichia coli = experiment: Antimicrobial activity against Escherichia coli TOP10 incubated for 24 hrs by broth microdilution assay; assay type: functional
Staphylococcus carnosus = experiment: Antimicrobial activity against Staphylococcus carnosus CCM 4838T incubated for 24 hrs by broth microdilution assay; assay type: functional

| Substance | IC50 at 1 h [1] [µM] | inhibition at 30 µM (Staphylococcus aureus [3]) [%] | inhibition at 30 µM (Staphylococcus aureus [5]) [%] | inhibition at 30 µM (Staphylococcus aureus [6]) [%] | inhibition at 30 µM (Staphylococcus aureus [7]) [%] | MIC (Escherichia coli) [µM] | other results |
| --- | --- | --- | --- | --- | --- | --- | --- |
| H-KKKKLKKILKKLFQFINQLENQLQEIKQNK-NH2 | > 50 |  |  |  |  |  |  |
| H-KKKKLKKILKKLFQFIQQLDQQLQDIKQQK-NH2 | > 50 | < 45 | < 45 | < 45 | < 45 |  | viability at 1 h, 50 µM [2]: 100%; Activity [4]: Non-Toxic |
| H-KKKKLKKILKKLFSFISSLDSSLSDIKSSK-NH2 |  | < 45 | < 45 | < 45 | < 45 |  | Stability [8]: Stable |
| H-KKKKLKKILKKLWQWINQLDNQLQDIKQNK-NH2 | > 50 |  |  |  |  |  |  |
| H-KKKKLKKLLKKLFQFLNQLDNQLQDLKQNK-NH2 |  | < 45 | < 45 | < 45 | < 45 |  |  |
| H-KKKKLRRILRRLFQFINQLDNQLQDIKQNK-NH2 | 49 |  |  |  |  |  |  |
| H-KKKKMKKMMKKMFQFMNQMDNQMQDMKQNK-NH2 |  | < 45 | < 45 | < 45 | < 45 | > 50 |  |
| H-KKKKVKKVVKKVFQFVNQVDNQVQDVKQNK-NH2 |  | < 45 | < 45 | < 45 | < 45 | > 50 | MIC (Staphylococcus carnosus): > 50 µM |
| H-KNQNLDDILNQLFQFINQLKNQLQKIKKKK-NH2 |  |  |  |  |  | > 50 |  |
| H-RRRRLKKILKKLFQFINQLDNQLQDIRQNR-NH2 | 6.9 |  |  |  |  |  |  |
